This is a sample that favours compounds with a hit; in the whole collection about 4.9% have one here.
STAT1 blocker = reduces IFN-gamma driven STAT1 reporter signal; NIH 3T3 STAT1-luciferase reporter, luminescence; inhibition, % at 5.5 µM; 200,000 compounds, 0.35% hits; AID 920;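 active = inhibition above a set limit, the mean inhibition across all tested compounds plus 3 SD, cut at about 34% in these data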;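 note: 0% = IFN-gamma with DMSO and 100% = IFN-gamma with 300 µM nifuroxazide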
STAT1 act = activators of IFN-gamma induced STAT1 signaling; NIH 3T3 STAT1-luciferase reporter, luminescence; 100% = IFN-gamma alone, no compound; activation (% of control), % at 5.5 µM; 200,000 compounds, 2.6% hits; AID 932;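 active = activation above the screen-wide mean activation plus 3 SD, cut at about 130% in these data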;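 note: raw ratio to IFN-gamma control signal so 100% means no change and 0% no light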
NF-kB expr up = raises NF-kB expression in human neuronal cells | NF-kB reporter expression; hits give high values | AID 1239 | 190,000 compounds, 1.6% hits | fold change at 12.5 µM; in the data active = fold change above about 3.3
APP 5'UTR act = activates APP 5'UTR luciferase reporter; 190,000 compounds, 1% hits; AID 1276; SH-SY5Y APP 5'UTR luciferase reporter, luminescence; zero percent = DMSO vehicle wells; activation, % at 2 µM;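 active = activation above a set limit, based on mean plus 3 SD of controls, cut at about 140% in these data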
STAT3 blocker = inhibitors of IL-6 induced STAT3 signaling. inhibition, % at 5.5 µM. AID 862. U3A cells, IL-6 STAT3-luciferase reporter, luminescence; host cell line lacks STAT1. 190,000 compounds, 0.89% hits;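 active = inhibition above the mean inhibition across all screened compounds plus 3 SD, cut at about 44% in these data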;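 note: 0% = DMSO only wells and 100% = 100 µM nifuroxazide control wells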
STAT3 act = STAT3 signaling activation. U3A cells, IL-6 STAT3-luciferase reporter, luminescence; 100% = signal with IL-6 EC80 alone. activation (% of control), % at 5.6 µM. 190,000 compounds, 0.91% hits. AID 871;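 active = activation above the screen-wide mean of compound activation plus 3 SD, cut at about 130% in these data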;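 note: 0% = background luminescence of wells with medium and substrate only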
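Test system: Human STAT1-deficient U3A cells with stable STAT3-luciferase reporter | Also added: Interleukin-6, 33 ng/mL | Timing: Compound pre-incubation 1 h before IL-6, then 6 h stimulation at 37 °C | Technique: Luciferase reporter luminescence | Read-out: Percent of IL-6-only median luminescence | Benchmarks: IL-6-only wells as 100% reference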
Active calls of the source: *; x = no result given.

SMILES	STAT1 blocker	STAT1 act	NF-kB expr up	APP 5'UTR act	STAT3 blocker	STAT3 act
CC(C)Cc1nnc(NC(=O)Nc2ccccc2)s1	-53	147*	2.6	77	0	102
COc1ccc(NC2=C(NCCO)C(=O)c3ccccc3C2=O)cc1	-2	101	4.3*	32	-7	107
Cc1ccc(NC(=O)Nc2ccccc2CC[N+](=O)[O-])cc1	-3	102	1.2	19	-30	133*
COc1ccccc1CN1CCN(Cc2nc(-c3cccs3)no2)CC1	-11	109	1.6	28	4	107
COc1cccc(-c2nc(-c3ccccc3)no2)c1	-43	150*	7.3*	128	-12	113
Cc1nn(-c2ccccc2)c(Cl)c1/C=N/Nc1nc2ccccc2n1C	-49	145*	1.8	77	12	96
CN(C)C(=O)COC(=O)c1ccccc1Nc1ccc(SC(F)F)cc1	-34	131*	2.5	19	-25	116
COc1ccc(C(=O)Nc2nc(-c3cccs3)c(NC(C)=O)s2)cc1	25	79	2	-15	7	96
O=C(Nc1ccccc1)N1CC=C(c2ccc(F)cc2)CC1	-50	142*	1.5	94	17	88
COc1ccc(-c2cn3ccc4ccccc4c3n2)cc1	-21	120	14*	217*	-32	127
C=CCNc1oc(-c2cccs2)nc1S(=O)(=O)c1ccccc1	14	85	1.1	-3	-2	105
O=C(N/N=C\c1ccc(Cl)cc1)c1sccc1-n1cccc1	-15	114	1.5	3	5	97
Cc1cc(/C=C(\C#N)c2nc3ccccc3[nH]2)c(C)n1C	-47	142*	2.7	57	5	94
O=c1[nH]c(N/N=C\c2ccc(F)cc2)nc2ccccc12	-56	150*	4.1*	189*	25	83
COc1cc(/C=N/NC(=O)c2nonc2N)cc(OC)c1OC	-12	110	1.1	10	5	102
CCOc1ccc2nc(NC(=O)C3CCCO3)sc2c1 (configuration not stated)	-46	140*	4.7*	158*	25	81
Nc1ccc(N2CCN(c3ccc(Cl)c(Cl)c3)CC2)cc1	-1	101	3.4*	-32	24	82
CCOC(=O)N1CCN(C(=O)CSCC(=O)Nc2nc(-c3ccc(OC)cc3)cs2)CC1	4	97	1.1	22	18	88
CCN(Cc1ccncc1)Cc1cn[nH]c1-c1cc(OC)c(OC)c(OC)c1	17	83	1.2	-9	8	97
Nc1nc(-c2c[nH]c3ccccc23)cs1	7	93	0.42	13	1	104
Cc1ccc(NC(=O)c2c(O)c3ccccc3n(C)c2=O)nc1	5	96	2	38	-33	135*
CCOc1ccc2oc(=O)cc(C)c2c1	-36	133*	1.5	-8	13	95
O=[N+]([O-])c1nn(-c2ccc3c(c2)OCCO3)n(O)c1=Nc1ccccc1	46*	59	0.36	-38	90*	25
C/C(=N\N1CCN(C2c3ccccc3-c3ccccc32)CC1)c1cccnc1	-5	105	0.99	19	12	95
O=C(COC(=O)COc1ccccc1Cl)Nc1ccccc1OC(F)F	6	94	1.3	-13	-18	115
SMILES	STAT1 blocker	STAT1 act	NF-kB expr up	APP 5'UTR act	STAT3 blocker	STAT3 act
COc1ccc(C2C3=C(Nc4ncnn42)c2ccccc2CCC3)cc1 (configuration not stated)	6	94	1.2	-10	8	98
COC(=O)c1ccc(Oc2cc(C)nc(-n3nc(C)cc3C)n2)cc1	5	96	3.9*	-94	-28	127
CC1CC(C)CN(c2ncnc3c2cnn3Cc2ccc(Cl)cc2)C1 (configuration not stated)	3	97	0.86	-6	7	96
CN(C)c1ccc(NC(=O)c2ccc3nsnc3c2)cc1	-48	144*	2.6	18	26	84
COc1ccc2nc(SCC(=O)NCC(F)(F)F)[nH]c2c1	-9	107	1	15	5	97
COc1ccccc1N1CCN(S(=O)(=O)c2c(C)[nH]c(=O)[nH]c2=O)CC1	-4	103	1.1	-20	10	102
CCOC(=O)C1=C(C)N(CC(C)C)C(=O)/C1=C\c1ccc(OCC(=O)Nc2ccccc2)cc1	-6	106	0.74	9	-13	115
Cn1c(C(=O)NC2CCCCC2)cc2sccc21	-40	137*	1.9	77	14	90
C/C(=N\NC(=O)C(N)=O)c1ccc(NC(=O)c2cccs2)cc1	-40	137*	1.7	56	15	91
